Measurements reported in article PMC9534497 (Science Advances, 2022).
Numbering of substitutions follows the chain as printed. Names and notes keep the numbering of the source.

Assays:
[1] = system: E. coli EH3827; assay: In vivo replication assay, poriC transformation of ∆dnaA cells; assay type: cell-based; settings: 0.1 or 0.2% arabinose, versus DnaA WT
[2] = system: E. coli MG1655; assay: Growth of wild-type host on overexpression of DnaA; assay type: cell-based; settings: 30°C, WT host
[3] = system: E. coli CM742 (dnaA46ts); assay: Flow cytometry, total DNA content per cell; assay type: cell-based; settings: 30°C, 0.2% arabinose, rifampicin and cephalexin 2.5 hours
How it was run: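 Host is dnaA46ts E. coli transformed with pBAD-derived plasmids carrying wild-type or mutant dnaA under an arabinose promoter. Overnight LB cultures with antibiotics were diluted to OD600 ~0.005 and grown 45 min. Each culture was split: one half got 0.2% arabinose, the other 0.2% glucose. At 30°C to OD600 0.15, then rifampicin (150 μg/ml) plus cephalexin (10 μg/ml) for 2.5 h; DNA content measured by flow cytometry.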

[4] = DTSSP cross-linking for higher-oligomer forms of DnaA; assay type: biochemical, E. coli; settings: ATP form treated with DTSSP
[5] = system: E. coli CM742 (dnaA46ts) carrying pRD (seqA); assay: Growth of dnaA46ts cells with SeqA-expressing plasmid pRD; assay type: cell-based; settings: 30°C, IPTG 50 μM (SeqA expressed), no arabinose, 0.2% arabinose or 0.2% glucose
How it was run: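 Cells carrying the IPTG-inducible seqA plasmid were made competent on LB-agar with tetracycline and 50 μM IPTG. They were transformed with pBAD-based dnaA plasmids and selected at 30°C on tetracycline (12.5 μg/ml) plus ampicillin (100 μg/ml). Single colonies were grown in LB to OD600 ~0.1. Equal OD units were replica-plated with no sugar, 0.2% arabinose or 0.2% glucose.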

[6] = ThermoFluor assay, melting point of DnaA proteins; assay type: physicochemical, E. coli
[7] = system: E. coli EH3287 (∆dnaA/pgsA^+); assay: Subcellular fractionation and immunoblotting of DnaA; assay type: cell-based; settings: 0.2% arabinose for 90 min
How it was run: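 ΔdnaA/pgsA+ cells carrying arabinose-inducible dnaA alleles were grown to OD600 ~0.1, then induced with 0.2% arabinose for 90 min. Lysis used lysozyme (300 μg/ml) plus three freeze-thaw cycles. Cytosol and membranes were separated at 44,000 rpm for 30 min. Membranes were solubilized in octyl-thio-glucoside or CHAPS, recentrifuged and dialysed overnight. Protein levels are relative to wild type, averaged over three biological replicates.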

[8] = Stability of ATP binding of DnaA at 4°, 30° or 42°C, filter retention assay; parameters: species or system E. coli
How it was run: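 Purified DnaA (1.9 μM) was loaded with 1 μM [α-32P]ATP in PP-60 buffer for 15 min at 4°C, then held at 4°, 30° or 42°C. Aliquots were withdrawn at timed intervals. Bound nucleotide was measured by retention on nitrocellulose filters and scintillation counting.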

[9] = 37°C, at least 60 min, not challenged with acidic phospholipids; cited from earlier work
[10] = ThermoFluor assay with SUVs composed of DOPG; assay type: physicochemical, E. coli; settings: ATP-bound form
How it was run: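 DnaA (10 μM) was pre-incubated with 5 mM ATP on ice for 15 min, then mixed with DOPG small unilamellar vesicles at the stated concentrations. SYPRO Orange (50× dilution) was added to 50 μl final volume. Fluorescence was recorded from 25° to 95°C at 1 min/°. Tm and −dF/dT came from a variable-slope sigmoidal fit.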

[11] = protein 5 μM with ATP 5 mM (Fig. 2)
[12] = 4° and 30°C, with reduced affinity
[13] = ATP-bound form, protein 10 μM, ATP 5 mM, no SUVs (Fig. 7C)

B1: DnaA(D118Q): DnaA mutant, Asp^118 in the linker domain substituted with Gln (protein)
chain: MSLSLWQQCLARLQDELPATEFSMWIRPLQAELSDNTLALYAPNRFVLDWVRDKYLNNINGLLTSFCGADAPQLRFEVGTKPVTQTPQAAVTSNVAAPAQVAQTQPQRAAPSTRSGWQNVPAPAEPTYRSNVNVKHTFDNFVEGKSNQLARAAARQVADNPGGAYNPLFLYGGTGLGKTHLLHAVGNGIMARKPNAKVVYMHSERFVQDMVKALQNNAIEEFKRYYRSVDALLIDDIQFFANKERSQEEFFHTFNALLEGNQQIILTSDRYPKEINGVEDRLKSRFGWGLTVAIEPPELETRVAILMKKADENDIRLPGEVAFFIAKRLRSNVRELEGALNRVIANANFTGRAITIDFVREALRDLLALQEKLVTIDNIQKTVAEYYKIKVADLLSKRRSRSVARPRQMAMALAKELTNHSLPEIGDAFGGRDHTTVLHACRKIEQLREESHDIKEDFSNLIRTLSS
modifications: left off: His10, N-terminal, state not stated
reduction in the number of transformants [1]: at least 50 fold | growth of the host on induced expression [2]: no growth defect | overreplication / DNA content per cell upon induction of DnaA [3]: more extensive | formation of higher-order oligomer assemblies [4]: higher-order oligomer assemblies were not formed | growth on LB-agar plates [5]: showed growth at 30 °C | melting point [6, 11]: 49 °C | DnaA in OTG-solubilized membrane fraction (immunoblotting) [7]: abundant accumulation in the membrane | retention of bound ATP [8, 12]: maintained its ATP form

B2: DnaA(D118A) (protein, UniProt P03004 1-467, looked up, variant D118A)
Chromosomal replication …: B1 chain with Q118A
melting point [6, 11]: no shift | retention of bound ATP ([8]; 4°, 30° and 42°C, up to 60 min): retained ATP at different temperatures comparably

B3: DnaA(WT): wild-type E. coli chromosomal replication initiator protein DnaA, purified 10× histidine-tagged (protein)
chain: B1 chain with Q118D
modifications: left off: His10, N-terminal, state not stated
ATP-DnaA complex remaining intact [9]: > 90% | melting point [6, 13]: approximately 57 °C | melting point [6, 11]: 57 °C | DnaA in OTG-solubilized membrane fraction (immunoblotting) [7]: retained in the OTG-solubilized membrane fractions | retention of bound ATP ([8]; 4°, 30° and 42°C, up to 60 min): retained ATP at different temperatures comparably | melting point (peak) ([10]; 100 μM DOPG SUVs (Fig. 7E)): 44 °C

B4: DnaA(L366K): DnaA with substitution L366K in the AAA+ membrane-binding region (protein, UniProt P03004 1-467, looked up, variant L366K)
Chromosomal replication …: B1 chain with Q118D, L366K
melting point [6, 13]: 54 °C | DnaA in OTG-solubilized membrane fraction (immunoblotting) [7]: retained in the OTG-solubilized membrane fractions | melting point (peak) ([10]; 25 μM DOPG SUVs (Fig. 7D)): 50 °C | melting point (peak) ([10]; 100 μM DOPG SUVs (Fig. 7E)): did not shift further

B5: Apo-DnaA: DnaA protein without bound nucleotide, ground or inactive state (protein, UniProt P03004 1-467, looked up)
Chromosomal replication …: B1 chain with Q118D
modifications: nucleotide-free
melting point ([6]; Apo form, no ATP): 44 °C

B6: mutant DnaA protein where Asp^118 is substituted with Gly: DnaA mutant, Asp^118 substituted with Gly (protein, UniProt P03004 1-467, looked up, variant D118G)
Chromosomal replication …: B1 chain with Q118G
melting point [6, 11]: 55 °C

B7: DnaA(A184V): control DnaA mutant defective in ATP binding, changed residue within nucleotide-binding pocket of domain III (protein, UniProt P03004 1-467, looked up, variant A184V)
Chromosomal replication …: B1 chain with Q118D, A184V
reduction in the number of transformants [1]: at least 50 fold | overreplication / DNA content per cell upon induction of DnaA [3]: more extensive | growth on LB-agar plates [5]: showed growth at 30 °C | melting point [6, 11]: 49 °C | retention of bound ATP [8, 12]: maintained its ATP form
